For orientation: Kd means the constant that tells how readily two partners part at equilibrium.

Results on eight compounds are retold here after PMC4306518 (Journal of Medicinal Chemistry, 2014).

Read-outs that look alike come from different tables or passages of the source.

For assay [1], the target named is T1, bsNOS (Bacillus subtilis, UniProt O34453).
T1 sequence (O34453 1-363): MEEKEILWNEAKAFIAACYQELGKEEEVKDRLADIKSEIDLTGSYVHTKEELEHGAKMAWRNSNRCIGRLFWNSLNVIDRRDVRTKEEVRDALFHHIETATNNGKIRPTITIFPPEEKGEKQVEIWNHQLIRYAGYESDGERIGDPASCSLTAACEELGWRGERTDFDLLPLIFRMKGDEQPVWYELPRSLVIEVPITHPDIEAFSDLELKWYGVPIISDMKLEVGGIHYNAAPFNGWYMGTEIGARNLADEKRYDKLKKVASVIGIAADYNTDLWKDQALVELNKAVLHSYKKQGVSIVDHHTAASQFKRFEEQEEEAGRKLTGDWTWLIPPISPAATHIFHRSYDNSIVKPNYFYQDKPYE
The experiment in a line: Imidazole displacement assay, spectral binding constant.

Another assay deals with B. subtilis. The experiment in a line: Effect of acriflavine and NOS inhibitors on B. subtilis survival. Format: cell-based, Bacillus subtilis. In a few lines: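 WT (ATCC 23857) and Δnos B. subtilis grown separately to OD600 ≈ 1.0, diluted to OD600 0.6 in LB, then brought up in M9 minimal medium with or without test compound (500 μM final) and/or acriflavine (800 μM final). Treated 30 min at 30 °C, serially diluted in M9, plated on LB agar + 0.5% glucose, 37 °C overnight. CFU counted; % survival relative to untreated cells; ≥3 replicates, mean ± SEM, Student's t test.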

A further assay concerns the target rat nNOS (Rattus norvegicus, UniProt P29476). The experiment in a line: Ki with mammalian NOS isoforms: nNOS. Format: biochemical. Particulars: 6 compared to 2.
A further assay has as its target iNOS (Homo sapiens, UniProt P35228). Particulars: read-out: imidazole KD iNOS; used to calculate KS; cited from earlier work.
The target of assay [2] is T1, bsNOS. Particulars: read-out: imidazole KD bsNOS; used to calculate KS; cited from earlier work.
[3] abbreviates: KS bsNOS (+H4B), presence of 50 μM H4B.
The mark [4] stands for this setting: KS bsNOS (−H4B), absence of H4B.

Sequence of rat nNOS (P29476 whole entry, canonical isoform): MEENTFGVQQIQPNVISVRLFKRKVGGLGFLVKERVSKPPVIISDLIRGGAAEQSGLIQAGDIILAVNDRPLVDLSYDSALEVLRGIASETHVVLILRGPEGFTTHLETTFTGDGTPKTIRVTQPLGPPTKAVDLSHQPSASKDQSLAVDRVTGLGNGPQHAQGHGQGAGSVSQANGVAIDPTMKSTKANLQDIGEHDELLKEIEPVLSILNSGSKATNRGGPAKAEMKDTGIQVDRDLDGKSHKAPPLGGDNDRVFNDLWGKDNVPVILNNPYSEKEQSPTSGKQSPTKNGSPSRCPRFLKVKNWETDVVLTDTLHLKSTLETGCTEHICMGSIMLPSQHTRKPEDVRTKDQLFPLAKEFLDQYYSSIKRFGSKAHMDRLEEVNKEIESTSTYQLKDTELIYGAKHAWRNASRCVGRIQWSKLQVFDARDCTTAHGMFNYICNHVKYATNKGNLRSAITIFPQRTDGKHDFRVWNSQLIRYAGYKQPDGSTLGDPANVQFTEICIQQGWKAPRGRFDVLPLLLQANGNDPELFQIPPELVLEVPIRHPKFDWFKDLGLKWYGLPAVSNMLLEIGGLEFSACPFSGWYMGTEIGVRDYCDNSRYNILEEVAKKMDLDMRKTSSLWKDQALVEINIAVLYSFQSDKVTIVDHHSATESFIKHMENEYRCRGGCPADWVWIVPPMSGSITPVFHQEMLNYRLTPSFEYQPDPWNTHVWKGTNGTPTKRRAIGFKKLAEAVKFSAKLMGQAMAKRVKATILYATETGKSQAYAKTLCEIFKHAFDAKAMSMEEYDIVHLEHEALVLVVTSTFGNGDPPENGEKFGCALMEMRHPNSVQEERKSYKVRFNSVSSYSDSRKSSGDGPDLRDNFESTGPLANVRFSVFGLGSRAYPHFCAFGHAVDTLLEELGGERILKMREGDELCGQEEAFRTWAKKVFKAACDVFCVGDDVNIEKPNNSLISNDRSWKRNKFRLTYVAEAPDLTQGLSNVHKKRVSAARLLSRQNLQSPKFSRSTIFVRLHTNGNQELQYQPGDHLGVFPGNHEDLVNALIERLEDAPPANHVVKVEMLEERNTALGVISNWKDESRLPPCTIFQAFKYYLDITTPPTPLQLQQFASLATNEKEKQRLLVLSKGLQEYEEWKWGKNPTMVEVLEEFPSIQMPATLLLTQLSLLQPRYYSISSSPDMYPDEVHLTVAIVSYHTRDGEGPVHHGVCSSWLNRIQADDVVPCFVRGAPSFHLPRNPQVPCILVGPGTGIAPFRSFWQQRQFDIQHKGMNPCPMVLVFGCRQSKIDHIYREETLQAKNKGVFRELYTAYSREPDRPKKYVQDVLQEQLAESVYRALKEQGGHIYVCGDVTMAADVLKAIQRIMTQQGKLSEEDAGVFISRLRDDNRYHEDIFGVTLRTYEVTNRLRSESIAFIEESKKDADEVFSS
Sequence of iNOS (P35228 74-504 limits assumed): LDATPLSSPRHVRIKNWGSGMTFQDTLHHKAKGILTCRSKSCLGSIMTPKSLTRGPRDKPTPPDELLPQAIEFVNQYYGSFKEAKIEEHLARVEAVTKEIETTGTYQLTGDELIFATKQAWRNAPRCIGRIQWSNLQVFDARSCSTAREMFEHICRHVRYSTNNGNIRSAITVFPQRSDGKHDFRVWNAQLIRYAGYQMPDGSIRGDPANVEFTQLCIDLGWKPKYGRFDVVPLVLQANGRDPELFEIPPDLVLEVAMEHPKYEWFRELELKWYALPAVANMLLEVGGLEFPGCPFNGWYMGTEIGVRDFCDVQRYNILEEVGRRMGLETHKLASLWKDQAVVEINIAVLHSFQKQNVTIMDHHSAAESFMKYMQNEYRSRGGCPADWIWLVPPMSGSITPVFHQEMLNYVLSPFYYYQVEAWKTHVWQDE

As for `Cc1cc(N)nc(CCc2cc(CCCN)cc(CCc3cc(C)cc(N)n3)c2)c1` [compound 3], the figures for the Kd on bsNOS [1] (setting [3]) and at bsNOS [1] (setting [4]) were 19 ± 1 µM and 16 ± 1 µM, respectively.

As to acriflavine [reference compound], the “bacterial growth, % of control” value in the assay on B. subtilis (ACR alone (800 μM), 30 min) was 23%.

For `Cc1cc(N)nc(CCc2cc(CN)cc(CCc3ccc4cc[nH]c4n3)c2)c1` [compound 6, 6-(3-(2-(1H-Pyrrolo[2,3-b]pyridin-6-yl)ethyl)-5-(aminomethyl)phenethyl)-4-methylpyridin-2-amine], the Kd amounted to 12 ± 4 µM at bsNOS [1] (setting [3]) and 10 ± 2 µM on bsNOS [1] (setting [4]). In addition, the “fold decrease of potency toward nNOS compared to 2” value on rat nNOS was greater than 4 fold.

`c1c[nH]cn1` [imidazole]: the Kd on iNOS is 158 µM; on bsNOS [2], 384 µM.

Consider `Cc1cc(N)nc(CCc2cc(N)cc(CCc3cc(C)cc(N)n3)c2)c1` [compound 1], for which, on bsNOS [1] (50 μM H4B vs no H4B), the “fold difference in binding (KS) to bsNOS in presence vs absence of H4B” value came to 2 fold. Moreover, the Kd on bsNOS [1] (setting [3]) worked out at 1.9 ± 0.1 µM; on bsNOS [1] (setting [4]), 0.91 ± 0.08 µM.

Turning to `Cc1cc(N)nc(CCc2cc(CN)cc(CCc3cc(C)cc(N)n3)c2)c1` [compound 2], the values for the dissociation constant (Kd) on bsNOS [1] (setting [3]) and on bsNOS [1] (setting [4]) were 47 ± 2 µM and 15 ± 3 µM, respectively. Also, the “bacterial growth inhibition (in words)” value with B. subtilis (B. subtilis) is “good inhibitor of bacterial growth”.

For `NC(=NCCCC(N)C(=O)O)NO` [N-ω-hydroxy-L-arginine (L-NNA), N-ω-hydroxy-L-arginine, reference compound], the Kd on bsNOS [1] (setting [3]) was found to be 1.9 ± 0.1 µM.

On to `CNc1cc(C)cc(CCc2cc(C#N)cc(CCc3cc(C)cc(N)n3)c2)n1` [compound 4, 3-(2-(6-Amino-4-methylpyridin-2-yl)ethyl)-5-(2-(4-methyl-6-(methylamino)pyridin-2-yl)ethyl)benzonitrile], for which the figures for the Kd at bsNOS [1] (setting [3]) and at bsNOS [1] (setting [4]) were 19 ± 2 µM and 12 ± 1 µM, respectively.
